Results: ChEMBL document CHEMBL4842312, “Phenoxazine nucleoside derivatives with a multiple activity against RNA and DNA viruses” (Eur J Med Chem, 2021)

What was measured:
[1] = test system: Vero; assay: Cytotoxicity in African green monkey Vero cells assessed as reduction in cell viability measured after 5 days by resazurin dye based assay; details: chlorocebus sabaeus, vero, 120 h; time 5 day
In short: (§1)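 Cells (about 10⁵/well, 5% FBS) were added to two-fold compound dilutions (eight concentrations from 100 μM; DMSO control) and held 5 days at 36.5 °C in CO2. Medium was then replaced with resazurin (25 μg/mL) for 4 h and stopped with SDS. Fluorescence was read at Ex 525 / Em 580–640 nm, with background wells without resazurin subtracted. Done in two replicates; CC50 calculated.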

[2] = test system: SARS-CoV-2; assay: Antiviral activity against SARS COV-2 infected in monkey vero cells assessed as reduction in virus-induced cytopathic effect preincubated with virus for 1 hr followed by cell infection and measured after 5 days by microscopic analysis; format: functional, organism-based; details: Severe acute respiratory syndrome coronavirus 2, Vero
[3] = Selectivity index, ratio of CC50 for pig PEK cells to EC50 for Antiviral activity against Powassan virus infected in pig PEK cells; format: toxicity, cell-based; details: read-out: Ratio CC50/EC50
[4] = Selectivity index, ratio of CC50 for human HEL cells to EC50 for antiviral activity against thymidine kinase positive Varicella zoster virus; format: toxicity; details: read-out: Ratio CC50/EC50
[5] = test system: Human alphaherpesvirus 3; assay: Antiviral activity against thymidine kinase deficient Varicella zoster virus; format: functional, organism-based
In short: (§2)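 Confluent HEL cultures received 100 CCID50 or 20 PFU of virus, with 2 h adsorption before inoculum removal. Cells were then incubated with compound from 100 μM downward. Cytopathicity or plaques were scored once untreated infected controls reached completion.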

[6] = test system: Human betaherpesvirus 5; assay: Antiviral activity against Human cytomegalovirus Davis; format: functional, organism-based; details: Human betaherpesvirus 5, Davis; in short: as §2
[7] = test system: Human betaherpesvirus 5; assay: Antiviral activity against Human cytomegalovirus AD169; format: functional, organism-based; details: Human betaherpesvirus 5, AD169; in short: as §2
[8] = test system: Respiratory syncytial virus; assay: Antiviral activity against Respiratory syncytial virus assessed as reduction in virus-induced cytopathic effect by MTS assay; format: functional, organism-based; details: human respiratory syncytial virus
[9] = Selectivity index, ratio of CC50 for African green monkey Vero cells to EC50 for Antiviral activity against Chikungunya virus infected in African green monkey Vero cells; format: toxicity; details: read-out: Ratio CC50/EC50
[10] = Selectivity index, ratio of CC50 for human HEL cells to EC50 for antiviral activity against thymidine kinase deficient Varicella zoster virus; format: toxicity; details: read-out: Ratio CC50/EC50
[11] = Selectivity index, ratio of CC50 for pig PEK cells to EC50 for Antiviral activity against Tick-borne virus encephalitis infected in pig PEK cells; format: toxicity, cell-based; details: read-out: Ratio CC50/EC50
[12] = test system: HEL; assay: Cytotoxicity against human HEL cells assessed as reduction in cell viability measured after 3 days by beckman coulter counting method; format: cell-based; details: 72 h, time 3 day
In short: (§3)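 Cells were seeded at 5 × 10³/well, grown 24 h, then exposed to compound from 100 μM downward for 3 days at 37 °C. Cell number was counted with a Coulter counter.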

[13] = test system: Powassan virus; assay: Antiviral activity against Powassan virus infected in pig PEK cells assessed as reduction in virus plaque formation preincubated with virus for 1 hr followed by cell infection and measured after 1 hr by crystal violet staining based assay; format: functional, organism-based
[14] = test system: MDCK; assay: Cytotoxicity in dog MDCK cells assessed as reduction in cell viability measured after 3 days by beckman coulter counting method; format: cell-based, Canis lupus familiaris; details: mdck, 72 h, time 3 day; in short: as §3
[15] = test system: Chikungunya virus; assay: Antiviral activity against Chikungunya virus infected in African green monkey Vero cells assessed as reduction in virus plaque formation preincubated with virus for 1 hr followed by cell infection and measured after 1 hr by crystal violet staining based assay; format: functional, organism-based
[16] = test system: HEp-2; assay: Cytotoxicity in human Hep2 cells assessed as reduction in cell viability measured after 3 days by beckman coulter counting method; format: functional; details: HEp-2, 72 h, time 3 day
In short: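 Hep2 cells seeded at 5 × 10³ cells/well and allowed to grow 24 h, then exposed to compound dilutions starting at 100 μM for 3 days at 37 °C. Cell number measured by Coulter counter.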

[17] = test system: Tick-borne encephalitis virus; assay: Antiviral activity against Tick-borne encephalitis virus infected in pig PEK cells assessed as reduction in virus plaque formation preincubated with virus for 1 hr followed by cell infection and measured after 1 hr by crystal violet staining based assay; format: functional, organism-based
[18] = Cytotoxicity in pig PEK cells assessed as reduction in cell viability measured after 5 days by resazurin dye based assay; set-up: species or system Sus scrofa, Kidney; details: 120 h, time 5 day; in short: as §1
[19] = test system: Human alphaherpesvirus 3; assay: Antiviral activity against thymidine kinase positive Varicella zoster virus; format: functional, organism-based; in short: as §2
[20] = test system: Influenza A virus; assay: Antiviral activity against Influenza A virus (H1N1) infected in MDCK cells assessed as reduction in cytopathic effect preincubated with cells for 1 hrs followed by viral addition and measured after 24 hrs by Reed-Muench method; format: functional, organism-based
In short: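 MDCK monolayers were pre-incubated 1 h at 37 °C with 3-fold compound dilutions (from 2 mg/mL DMSO stock), then infected at MOI 1 for 24 h. Supernatant yield was titrated by 10-fold dilutions on fresh MDCK for 72 h. Titre was read by hemagglutination with 1% chicken erythrocytes and calculated by Reed-Muench as TID50 per 100 μL.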

[21] = test system: Omsk hemorrhagic fever virus; assay: Antiviral activity against Omsk hemorrhagic fever virus infected in pig PEK cells assessed as reduction in virus plaque formation preincubated with virus for 1 hr followed by cell infection and measured after 1 hr by crystal violet staining based assay; format: functional, organism-based

NCCOc1cccc2c1Nc1nc(=O)n([C@H]3C[C@H](O)[C@@H](CO)O3)cc1O2
CC50 [1]: 1.81 µM | EC50 [2]: 1.12 µM

COc1ccc(C(OC[C@H]2O[C@@H](n3cc4c(nc3=O)Nc3ccccc3O4)[C@H](OC)[C@@H]2O)(c2ccccc2)c2ccc(OC)cc2)cc1
CC50 [1]: 26.5 µM | EC50 [2]: 12.4 µM

CCCCCCCCCOc1ccc2c(c1)Nc1nc(=O)n([C@H]3C[C@H](O)[C@@H](CO)O3)cc1O2
selectivity ratio [3]: > 13 | selectivity ratio [4]: > 500 | CC50 [1]: > 100 µM | EC50 [5]: 14.2 µM | EC50 [6]: > 100 µM | EC50 [7]: > 100 µM | EC50 [8]: > 100 µM | selectivity ratio [9]: > 13 | selectivity ratio [10]: > 8 | selectivity ratio [11]: > 18 | CC50 [12]: > 100 µM | EC50 [13]: 7.7 µM | CC50 [14]: > 100 µM | EC50 [15]: 7.4 µM | CC50 [16]: > 100 µM | EC50 [17]: 5.3 µM | CC50 [18]: > 100 µM | EC50 [2]: > 100 µM | EC50 [19]: 0.2 µM | EC50 [20]: > 40 µM

CO[C@@H]1[C@H](O)[C@@H](CO)O[C@H]1n1cc2c(nc1=O)Nc1ccccc1O2
CC50 [1]: > 100 µM | EC50 [2]: > 100 µM

COc1ccc(C(OC[C@H]2O[C@@H](n3cc4c(nc3=O)Nc3ccccc3O4)[C@H](O)[C@@H]2O)(c2ccccc2)c2ccc(OC)cc2)cc1
CC50 [1]: 15.9 µM | EC50 [2]: 11.5 µM

COc1ccc(C(OC[C@H]2O[C@@H](n3cc4c(nc3=O)Nc3c(OCCN)cccc3O4)C[C@@H]2O)(c2ccccc2)c2ccc(OC)cc2)cc1
CC50 [1]: > 100 µM | EC50 [2]: > 100 µM

Nc1onc(C(=O)OCC23CC4CC(CC(C4)C2)C3)c1CCc1ccccc1
EC50 [21]: 15 µM | EC50 [13]: 15 µM | EC50 [17]: 4 µM | CC50 [18]: > 100 µM

NOCN1c2ccccc2Oc2cn([C@H]3C[C@H](O)[C@@H](CO)O3)c(=O)nc21
CC50 [1]: > 100 µM | EC50 [2]: > 100 µM

CCCCCCCCCOc1ccc2c(c1)Nc1nc(=O)n(COCCO)cc1O2
EC50 [5]: > 100 µM | EC50 [6]: > 100 µM | EC50 [7]: > 100 µM | CC50 [12]: > 100 µM | CC50 [14]: > 100 µM | EC50 [2]: > 100 µM | EC50 [19]: > 100 µM | EC50 [20]: > 100 µM

O=c1nc2c(cn1[C@@H]1O[C@H](CO)[C@@H](O)[C@H]1O)Oc1ccccc1N2
CC50 [1]: > 100 µM | EC50 [2]: > 100 µM

NCCOc1cccc2c1Nc1nc(=O)n([C@@H]3O[C@H](CO)[C@@H](O)[C@H]3O)cc1O2
CC50 [1]: 2.92 µM | EC50 [2]: 2.52 µM

COc1ccc(C(OC[C@H]2O[C@@H](n3cc4c(nc3=O)Nc3c(OCCN)cccc3O4)[C@H](O)[C@@H]2O)(c2ccccc2)c2ccc(OC)cc2)cc1
CC50 [1]: > 100 µM | EC50 [2]: > 100 µM

CCCCCCCCCCOc1ccc2c(c1)N(C)c1nc(=O)n([C@H]3C[C@H](O)[C@@H](CO)O3)cc1O2
selectivity ratio [4]: > 11 | CC50 [1]: 59 µM | EC50 [5]: 15.1 µM | EC50 [6]: 20 µM | EC50 [7]: > 20 µM | EC50 [8]: > 100 µM | selectivity ratio [9]: 83 | selectivity ratio [10]: > 6 | CC50 [12]: > 100 µM | EC50 [13]: 0.45 µM | CC50 [14]: > 40 µM | EC50 [15]: 0.71 µM | CC50 [16]: > 100 µM | EC50 [17]: 5.4 µM | CC50 [18]: 79 µM | EC50 [2]: > 100 µM | EC50 [19]: 10.7 µM | EC50 [20]: 23 µM

CN1c2ccccc2Oc2cn([C@H]3C[C@H](O)[C@@H](CO)O3)c(=O)nc21
CC50 [1]: > 100 µM | EC50 [5]: > 100 µM | EC50 [6]: > 100 µM | EC50 [7]: > 100 µM | EC50 [8]: > 100 µM | CC50 [12]: > 100 µM | EC50 [13]: > 50 µM | CC50 [14]: > 100 µM | EC50 [15]: > 50 µM | CC50 [16]: > 100 µM | EC50 [17]: 40 µM | CC50 [18]: > 100 µM | EC50 [2]: > 100 µM | EC50 [19]: > 100 µM

CCCCCCCCOc1ccc2c(c1)N(C)c1nc(=O)n([C@H]3C[C@H](O)[C@@H](CO)O3)cc1O2
selectivity ratio [3]: > 7 | selectivity ratio [4]: 74 | CC50 [1]: > 100 µM | EC50 [5]: > 100 µM | EC50 [6]: > 100 µM | EC50 [7]: > 100 µM | EC50 [8]: > 100 µM | selectivity ratio [9]: > 4 | selectivity ratio [11]: > 4 | CC50 [12]: > 100 µM | EC50 [13]: 13.3 µM | CC50 [14]: > 100 µM | EC50 [15]: 23.8 µM | CC50 [16]: > 100 µM | EC50 [17]: 22 µM | CC50 [18]: > 100 µM | EC50 [2]: > 100 µM | EC50 [19]: 8.7 µM | EC50 [20]: 104 µM

CCCCCCCCCOc1ccc2c(c1)N(C)c1nc(=O)n([C@H]3C[C@H](O)[C@@H](CO)O3)cc1O2
selectivity ratio [3]: > 42 | CC50 [1]: > 100 µM | EC50 [5]: > 20 µM | EC50 [6]: > 100 µM | EC50 [7]: > 100 µM | EC50 [8]: > 100 µM | selectivity ratio [9]: > 15 | selectivity ratio [11]: > 40 | CC50 [12]: > 100 µM | EC50 [13]: 2.4 µM | CC50 [14]: > 100 µM | EC50 [15]: 6.3 µM | CC50 [16]: > 100 µM | EC50 [17]: 2.53 µM | CC50 [18]: > 100 µM | EC50 [2]: > 100 µM | EC50 [19]: > 20 µM | EC50 [20]: 35 µM

Nc1ccn(C[C@@H](CO)OCP(=O)(O)O)c(=O)n1 [CIDOFOVIR]
EC50 [6]: 0.61 µM | CC50 [12]: > 300 µM

Nc1nc(O)c2ncn(COC(CO)CO)c2n1 [GANCICLOVIR]
EC50 [6]: 1.79 µM | EC50 [7]: 19 µM | CC50 [12]: > 300 µM

O=c1nc(NO)ccn1[C@@H]1O[C@H](CO)[C@@H](O)[C@H]1O [N-HYDROXYCYTIDINE]
CC50 [1]: > 100 µM | EC50 [2]: 7.4 µM

CCC(CC)O[C@@H]1C=C(C(=O)O)C[C@H](N)[C@H]1NC(C)=O [OSELTAMIVIR CARBOXYLATE]
CC50 [14]: > 100 µM | EC50 [20]: 2.9 µM

NC(=O)c1ncn([C@@H]2O[C@H](CO)[C@@H](O)[C@H]2O)n1 [RIBAVIRIN]
EC50 [8]: 2 µM | CC50 [16]: 250 µM
